Screening results: PubChem BioAssay, several laboratories
The list is not random: actives were taken first. Their share in the collection is about 1.8%.
697 NFkB inh: inhibitors of PMA/ionomycin-induced NF-kB reporter, 697 cells, primary screen, B-cell NF-kB inhibitor project, cell-based, luminescence, uHTS; inhibition, % at 4 µM; actives 0.33% (n = 330,000); 697 B-cell NF-kB luciferase reporter, 16 h; in the data active = inhibition above about 35%
GalR3 antag: GalR3 antagonists in HEK293 cells, primary screen, cell-based, fluorescence readout; inhibition, % at 3 µM; HEK293 GalR3-CNG cAMP membrane potential fluorescence; galR3 body fused to GalR1 C-terminus; Galanin receptor type 3 (Homo sapiens), O60755; actives 0.44% (n = 360,000); AID 651719, 2012;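 active = inhibition above the screen-wide average plus 3 SD, cut at about 13% in these data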;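 note: forskolin and galanin both at EC90 stimulate the cells; cAMP rise reported by CNG channel membrane potential dye signal; 0% = forskolin plus galanin with DMSO and 100% = forskolin alone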
Target sequence (O60755 1-299 limits assumed): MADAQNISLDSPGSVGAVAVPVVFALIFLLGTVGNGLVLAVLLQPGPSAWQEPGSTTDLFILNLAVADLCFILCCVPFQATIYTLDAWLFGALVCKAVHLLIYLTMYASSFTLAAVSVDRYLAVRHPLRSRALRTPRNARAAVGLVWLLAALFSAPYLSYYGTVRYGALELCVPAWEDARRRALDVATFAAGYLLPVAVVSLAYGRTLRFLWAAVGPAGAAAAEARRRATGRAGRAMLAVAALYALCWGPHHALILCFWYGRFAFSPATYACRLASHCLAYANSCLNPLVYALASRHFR
NR2E3 ag-1: NR2E3 agonists in two-hybrid cells, primary screen, cell-based, luminescence, CHO-S, Gal4-NCOR/VP16-NR2E3; actives 0.35% (n = 360,000); luciferase; Photoreceptor-specific nuclear receptor (Homo sapiens), Q9Y5X4; inhibition of corepressor binding, % at 3.98 µM;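 active = inhibition above the mean of all tested compounds plus 3 SD, cut at about 70% in these data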;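 note: 0% = DMSO with NR2E3 transfected cells and 100% = cells lacking NR2E3 construct; higher means lower luciferase signal from less NR2E3 corepressor binding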
Target sequence (Q9Y5X4 whole entry, looked up, the tested form may be a part): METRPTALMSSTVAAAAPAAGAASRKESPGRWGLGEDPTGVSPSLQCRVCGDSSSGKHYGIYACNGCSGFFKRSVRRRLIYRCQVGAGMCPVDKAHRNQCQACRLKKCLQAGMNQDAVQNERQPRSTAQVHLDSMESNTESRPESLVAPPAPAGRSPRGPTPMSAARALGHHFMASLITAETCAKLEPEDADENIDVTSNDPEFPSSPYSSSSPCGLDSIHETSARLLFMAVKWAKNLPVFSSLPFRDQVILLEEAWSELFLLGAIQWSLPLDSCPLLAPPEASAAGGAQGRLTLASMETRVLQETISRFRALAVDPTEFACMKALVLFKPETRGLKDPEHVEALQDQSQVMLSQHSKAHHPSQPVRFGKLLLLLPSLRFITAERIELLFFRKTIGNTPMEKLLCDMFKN
Jurkat NFkB inh: inhibitors of induced NF-kB luciferase reporter, primary screen, TCR NF-kB activation inhibitor project, cell-based, luminescence, uHTS; Jurkat, PMA/ionomycin-induced NF-kB luciferase reporter; inhibition, % at 4 µM; actives 0.53% (n = 330,000); AID 435003, 2010; in the data active = inhibition above about 50%
Gli-Sufu block: Gli-Sufu pathway antagonists, primary screen, luciferase luminescence, Sufu-KO-LIGHT cells, uHTS; Sufu-KO-LIGHT fibroblasts, Gli luciferase reporter luminescence; inhibition, % at 5 µM; actives 0.74% (n = 340,000); AID 588413, 2011;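 active = inhibition above about 55%, limit read from the data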;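 note: 0% = DMSO-treated cells and 100% = wells with medium but no cells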
NR2E3 ag-2: inhibitors of NR2E3-RetCOR corepressor binding, primary screen, NR2E3 agonist project, biochemical, TR-FRET, GST-NR2E3, biotin-RetCOR. Photoreceptor-specific nuclear receptor (Homo sapiens), Q9Y5X4. 1536-well. inhibition of corepressor binding, % at 4.78 µM. actives 0.12% (n = 320,000);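 active = percent inhibition above the cutoff of mean plus 3 SD of all tested compounds, set per screening campaign, cut at about 20% in these data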;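 note: 0% = DMSO wells and 100% = biotin wells as full block of FRET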
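System: GST-NR2E3 and biotin-RetCOR proteins; probe or stimulus: 7 nM biotin-RetCOR; doses: compound at 4.8 µM, single dose; schedule: Compound–protein incubation for 5 h at 4 °C; detection: time-resolved FRET; read-out: percent inhibition; controls: biotin wells as high control, 0.6% DMSO wells as low control; format: 1536-well plates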
NR2E3 agonist cf: NR2E3 agonists, confirmation, biochemical, TR-FRET; shares compounds with NR2E3 ag-2; cell-free NR2E3 corepressor release, 5 h; activation (reported as inhibition), % at 3.98 µM; actives 39% (n = 360); AID 2379, 2010; in the data active = activation above about 20%
PPARg-NCOR2 ag: agonists of PPARg-NCOR2 corepressor interaction, counter-screen for NR2E3 agonist project, biochemical, TR-FRET | shares compounds with NR2E3 ag-2 | TR-FRET PPARg-NCOR2 coregulator interaction | inhibition, % at 3.98 µM | actives 45% (n = 360) | AID 504787, 2011; in the data active = inhibition above about 20%;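 note: 0% = DMSO vehicle and 100% = wells without protein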
Jurkat NFkB conf: PMA/ionomycin-induced NF-kB reporter inhibitors, Jurkat retest, confirmation, T-cell NF-kB inhibitor project, cell-based, luminescence, single concentration; inhibition, % at 4 µM; shares compounds with Jurkat NFkB inh; actives 27% (n = 2,700); Jurkat NF-kB luciferase, 16 h;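 active = inhibition reaching about 45% at 4 µM in either replicate, limit read from the data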;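 note: plate controls were PMA/ionomycin stimulated DMSO wells for no effect and unstimulated DMSO wells for full effect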
Numbers without * were called inactive; . = not tested or not shown.

SMILES | 697 NFkB inh | GalR3 antag | NR2E3 ag-1 | Jurkat NFkB inh | Gli-Sufu block | NR2E3 ag-2 | NR2E3 agonist cf | PPARg-NCOR2 ag | others
COc1ccccc1C(=O)N1CCN(C(=O)[C@H](CCc2ccccc2)NC(=O)[C@H]2O[C@@H](n3cnc4c(N)ncnc43)[C@H](O)[C@@H]2O)CC1 | . | -5.0 | . | . | . | . | . | .
CC1(C)Cc2c(c(-c3ccccc3)nc3sc4c(=O)[nH]c(=S)[nH]c4c23)CO1 | 6.9 | . | . | 12.2 | 13.2 | 20.0* | 19.0 | 11.5
O=C(NCc1ccccc1)[C@@H]1CCCN1C(=O)[C@H]1CCCN1C(=O)c1ccc(OC(F)(F)F)cc1 | . | -0.9 | . | . | . | . | . | .
O=C(CSc1ncnc2c1oc1ccccc12)c1cccs1 | -56.0 | 2.9 | -63.6 | -64.6 | 10.5 | 30.7* | 24.6* | 25.0*
COc1ccc(S(=O)(=O)Nc2ccc3c(c2)C(=O)N([C@@H](C)CO)C[C@@H](C)[C@H](CN(C)S(=O)(=O)c2ccc(F)cc2)OCCCC[C@H](C)O3)cc1 | . | -5.2 | -9.0 | . | . | . | . | .
Nc1ccc(-c2nc3cc(N)ccc3s2)cc1 | -93.6 | -5.7 | -124.9 | -173.7 | -121.5 | -3.0 | . | . | Jurkat NFkB conf=-42.1
COc1cccc(CNC(=O)[C@H]2CCCN2C(=O)[C@H]2CCCN2C(=O)OC(C)(C)C)c1 | . | 2.6 | . | . | . | . | . | .
Cc1ccc(S(=O)(=O)NCC(=O)OCC(=O)c2ccc(Br)s2)cc1 | 9.0 | -2.4 | -14.2 | 5.9 | 7.1 | 21.8* | 3.2 | 9.9
CCNC(=O)N1CCN(c2ccc(N3CCN(Cc4ccccc4)[C@@H](C)C3)c(C)c2)[C@H](C)C1 | . | -3.8 | . | . | . | . | . | .
Cc1cc(C)c(C2=NOC3c4ccccc4OCC23)c(C)c1 (configuration not stated) | . | -5.2 | . | . | . | . | . | .
CCCCC(=O)Nc1ncc(Br)s1 | -33.7 | . | 15.6 | -7.6 | -7.4 | 32.4* | -2.1 | -3.8
CCCCc1ccc(C2C(C#N)=C(N)SC(N)=C2C#N)s1 | -8.1 | . | . | -7.8 | . | 41.7* | -1.1 | -1.8
C[C@@H](CO)NC(=O)c1[nH]cnc1C(=O)Nc1ccccc1 | . | -5.0 | . | . | . | . | . | .
CCCCC1=CC2=C(c3ccco3)C(=O)C(C)(OC(=O)c3ccc(OC)cc3)C(=O)C2=CN1c1ccccc1 (configuration not stated) | 5.1 | . | -46.4 | 4.3 | -5.3 | 33.9* | -5.8 | -3.4
CCOc1ncccc1C(=O)Nc1ccc(C(=O)Nc2ccc(OC)cc2)cc1 | 4.2 | 2.8 | -21.1 | -2.5 | 3.6 | 44.0* | 34.2* | 32.5*
Nc1[nH]c(C(=O)c2ccc(Br)cc2)c(-c2ccc(F)cc2)c1C(=O)NCCc1c[nH]c2ccccc12 | . | -3.1 | . | . | . | . | . | .
CN(C(=O)c1ccc(NC(=O)Cc2ccc(NC(=O)C3CCN(C(=O)c4ccccc4)CC3)cc2)cc1)C1CC1 | 8.4 | -5.3 | -24.4 | 2.2 | -1.9 | 20.8* | 1.2 | -4.0
C[C@H]1c2cccc(O)c2C(O)=C2C(=O)C3(O)C(O)=C(C(N)=O)C(=O)[C@@H](N(C)C)[C@@H]3[C@@H](O)[C@@H]21 (some centres not stated) | 3.0 | . | -8.6 | 14.3 | -7.1 | -2.4 | . | .
O=C(NCc1ccccc1)[C@H]1CCCN1C(=O)[C@H]1CCCN1C(=O)c1ccc(Cl)cc1 | . | -6.5 | . | . | . | . | . | .
O=C(O)C1CCN(c2nc(-c3ccccc3)c3cc(Br)ccc3n2)CC1 | 3.4 | -11.8 | -59.2 | -43.3 | -8.5 | 20.9* | 23.7* | 25.0*
O=C(CSc1nc2ccccc2c(=O)n1-c1ccccc1Cl)Nc1cccc(S(=O)(=O)N2CCOCC2)c1 | -9.7 | -0.8 | -6.8 | 9.4 | -9.7 | 25.2* | -5.7 | -7.7
C=C1c2cccc(O)c2C(O)=C2C(=O)[C@]3(O)C(O)=C(C(N)=O)C(=O)[C@@H](N(C)C)[C@@H]3[C@@H](O)[C@H]12 | 21.4 | -6.7 | -22.3 | 2.8 | -3.2 | 31.4* | 1.4 | 0.9
COC(=O)c1cc(Br)c(=O)n(-c2nccs2)c1 | 16.3 | -0.8 | 4.1 | -3.1 | 4.0 | 24.7* | 22.5* | 24.3*
O=C(Nc1nnc(Cc2ccccc2)s1)c1cccs1 | -65.5 | -5.1 | -29.8 | -23.5 | -27.7 | 27.0* | -2.0 | 4.2
CCOC(=O)C1(C)CCCN1C(=O)c1ccc(N(C)C)cc1 (configuration not stated) | . | -6.7 | -4.4 | . | . | . | . | .
SMILES | 697 NFkB inh | GalR3 antag | NR2E3 ag-1 | Jurkat NFkB inh | Gli-Sufu block | NR2E3 ag-2 | NR2E3 agonist cf | PPARg-NCOR2 ag | others
CN(C(=O)c1cccc(NC(=O)Cc2ccc(NC(=O)C3CCN(C(=O)c4ccccc4)CC3)cc2)c1)C1CCC1 | . | 1.3 | -47.2 | . | -1.9 | . | . | .
c1ccc2c(c1)-c1cccc3c1c-2cc1ccccc13 | -23.4 | . | . | -18.4 | . | 24.8* | -6.7 | -3.8
Cc1onc(-c2ccccc2)c1C(=O)NCC1CCN(C(=O)C(=O)c2cccs2)CC1 | . | -2.4 | . | . | . | . | . | .
O=c1c2ccccc2oc2cc(NCCCn3ccnc3)ccc12 | -217.8 | -6.6 | -116.7 | -177.7 | -70.9 | 3.9 | . | . | Jurkat NFkB conf=-83.9
Cc1oc2c(c1C(=O)NCc1cccnc1)C(=O)c1ccccc1C2=O | 28.9 | . | . | 88.2* | 79.8* | 21.7* | 18.5 | -0.1 | Jurkat NFkB conf=84.5*
Cc1cc(N2CCNC[C@H]2C)ccc1N1CCS(=O)(=O)CC1 | . | -5.9 | . | . | . | . | . | .
Cc1cccc2c(=O)n3c(cc12)-c1[nH]c2ccccc2c1CC3 | . | -4.1 | 6.5 | . | -14.6 | . | . | .
CCOc1ccc(/C(O)=C2/C(=O)C(=O)N(CCOCCO)C2c2ccc(F)cc2)cc1 (configuration not stated) | 8.5 | -2.3 | 12.6 | -2.7 | 29.9 | 19.9* | 13.6 | 7.2
